Assay results taken from ChEMBL document CHEMBL1142626, “Insecticidal and mutagenic evaluation of two annonaceous acetogenins” (J Nat Prod, 2000).

Key:
[1] = tested on: Salmonella typhimurium; experiment: Mutagenic activity in Salmonella Typhimurium TA102 assessed as number of revertants at 50 ug/plate in presence of Wistar rat S9 liver homogenate; assay type: toxicity, organism-based, Liver S9 fraction; details: salmonella enterica subsp. enterica serovar typhimurium
How it was run: (§1)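 Salmonella/microsome plate test, with or without S9 from livers of male Wistar rats (~200 g). Strain markers and spontaneous revertant counts were routinely verified. Revertants are reported as mean ± standard error of triplicate plates. Strain-specific positive controls were used, with 2-aminoanthracene for all strains when S9 was present.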

[2] = tested on: Salmonella typhimurium; experiment: Mutagenic activity in Salmonella Typhimurium TA100 assessed as number of revertants at 20 ug/plate in presence of Wistar rat S9 liver homogenate; assay type: toxicity, organism-based, Liver S9 fraction; details: salmonella enterica subsp. enterica serovar typhimurium; how it was run: as §1
[3] = tested on: Salmonella typhimurium; experiment: Mutagenic activity in Salmonella Typhimurium TA98 assessed as number of revertants at 20 ug/plate in absence of Wistar rat S9 liver homogenate; assay type: toxicity, organism-based; details: salmonella enterica subsp. enterica serovar typhimurium
How it was run: (§2)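 Salmonella/microsome plate test (Ames) in strain TA98, with genetic markers and spontaneous revertant counts verified routinely. Run with and without S9 mix, the S9 being liver postmitochondrial supernatant from male Wistar rats of about 200 g. Doses ran from 0.01 to 100 µg/plate. Revertants are the mean of triplicate plates with standard error. Positive controls were 0.5 µg 4-nitroquinoline-N-oxide without S9 and 15 µg 2-aminoanthracene with S9.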

[4] = tested on: Salmonella typhimurium; experiment: Mutagenic activity in Salmonella Typhimurium TA100 assessed as number of revertants at 10 ug/plate in absence of Wistar rat S9 liver homogenate; assay type: toxicity, organism-based; details: salmonella enterica subsp. enterica serovar typhimurium; how it was run: as §1
[5] = tested on: Salmonella typhimurium; experiment: Bactericidal activity against Salmonella Typhimurium TA102 assessed as viability after 24 hrs in absence of Wistar rat S9 liver homogenate; assay type: functional, organism-based; details: Salmonella enterica subsp. enterica serovar Typhimurium
How it was run: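 Viability assay: test solution or DMSO was mixed with diluted overnight culture and phosphate buffer (no S9) in top agar with histidine/biotin. The mixture was spread on nutrient agar and incubated 24 h at 37 °C. Colonies were counted to give viable bacteria per mL; positive and negative controls included; triplicate.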

[6] = tested on: Salmonella typhimurium; experiment: Mutagenic activity in Salmonella Typhimurium TA102 assessed as number of revertants at 0.1 ug/plate in absence of Wistar rat S9 liver homogenate; assay type: toxicity, organism-based; details: salmonella enterica subsp. enterica serovar typhimurium; how it was run: as §1
[7] = tested on: Salmonella typhimurium; experiment: Mutagenic activity in Salmonella Typhimurium TA102 assessed as number of revertants at 0.01 ug/plate in absence of Wistar rat S9 liver homogenate; assay type: toxicity, organism-based; details: salmonella enterica subsp. enterica serovar typhimurium; how it was run: as §1
[8] = tested on: Salmonella typhimurium; experiment: Mutagenic activity in Salmonella Typhimurium TA98 assessed as number of revertants at 100 ug/plate in absence of Wistar rat S9 liver homogenate; assay type: toxicity, organism-based; details: salmonella enterica subsp. enterica serovar typhimurium; how it was run: as §2
[9] = tested on: Salmonella typhimurium; experiment: Mutagenic activity in Salmonella Typhimurium TA100 assessed as number of revertants at 0.01 ug/plate in absence of Wistar rat S9 liver homogenate; assay type: toxicity, organism-based; details: salmonella enterica subsp. enterica serovar typhimurium; how it was run: as §1
[10] = tested on: Salmonella typhimurium; experiment: Mutagenic activity in Salmonella Typhimurium TA100 assessed as number of revertants at 0.1 ug/plate in presence of Wistar rat S9 liver homogenate; assay type: toxicity, organism-based, Liver S9 fraction; details: salmonella enterica subsp. enterica serovar typhimurium; how it was run: as §1
[11] = tested on: Salmonella typhimurium; experiment: Mutagenic activity in Salmonella Typhimurium TA100 assessed as number of revertants at 100 ug/plate in presence of Wistar rat S9 liver homogenate; assay type: toxicity, organism-based, Liver S9 fraction; details: salmonella enterica subsp. enterica serovar typhimurium; how it was run: as §1
[12] = tested on: Salmonella typhimurium; experiment: Mutagenic activity in Salmonella Typhimurium TA100 assessed as number of revertants at 0.1 ug/plate in absence of Wistar rat S9 liver homogenate; assay type: toxicity, organism-based; details: salmonella enterica subsp. enterica serovar typhimurium; how it was run: as §1
[13] = tested on: Spodoptera littoralis; experiment: Antifeedant effect against Spodoptera littoralis L6 larvae assessed as relative consumption rate at 10 ug, po after 72 hrs; assay type: functional
How it was run: (§3)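 Preweighed, newly emerged S. littoralis L6 larvae (20 per experiment) were orally cannulated with 10 µg in 2 µL DMSO; controls got solvent alone. Relative consumption and growth rates were calculated at 72 h on a dry-weight basis. Log-transformed weights were analysed by ANOVA with LSD tests.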

[14] = tested on: Salmonella typhimurium; experiment: Mutagenic activity in Salmonella Typhimurium TA100 assessed as number of revertants at 10 ug/plate in presence of Wistar rat S9 liver homogenate; assay type: toxicity, organism-based, Liver S9 fraction; details: salmonella enterica subsp. enterica serovar typhimurium; how it was run: as §1
[15] = tested on: Leptinotarsa decemlineata; experiment: Insecticidal activity against Leptinotarsa decemlineata assessed as mortality at 5 ug by hemolymph injection after 72 hrs; assay type: functional
How it was run: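 Adult L. decemlineata (20 beetles) were injected with 5 µg in DMSO through the metepimeron suture of the thorax. Beetles were kept on potato leaves. Symptoms and mortality were recorded up to 3 days, analysed by contingency tables and Abbott-corrected.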

[16] = tested on: Salmonella typhimurium; experiment: Mutagenic activity in Salmonella Typhimurium TA98 assessed as number of revertants at 100 ug/plate in presence of Wistar rat S9 liver homogenate; assay type: toxicity, organism-based, Liver S9 fraction; details: salmonella enterica subsp. enterica serovar typhimurium; how it was run: as §2
[17] = tested on: Salmonella typhimurium; experiment: Mutagenic activity in Salmonella Typhimurium TA102 assessed as number of revertants at 50 ug/plate in absence of Wistar rat S9 liver homogenate; assay type: toxicity, organism-based; details: salmonella enterica subsp. enterica serovar typhimurium; how it was run: as §1
[18] = tested on: Leptinotarsa decemlineata; experiment: Antifeedant effect against Leptinotarsa decemlineata assessed as feeding reduction; assay type: functional, organism-based
How it was run: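 Choice test on leaf disks using adult L. decemlineata or newly emerged fifth-instar S. littoralis larvae. Five to 10 plates per treatment, three insects each. Uneaten leaf-disk area was measured by scanner. %FR = [1 − (treatment/control consumption)] × 100 per arena. Where FR exceeded 50%, EC50 was taken from linear regression of %FR on log dose.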

[19] = tested on: Salmonella typhimurium; experiment: Mutagenic activity in Salmonella Typhimurium TA100 assessed as number of revertants at 100 ug/plate in absence of Wistar rat S9 liver homogenate; assay type: toxicity, organism-based; details: salmonella enterica subsp. enterica serovar typhimurium; how it was run: as §1
[20] = tested on: Salmonella typhimurium; experiment: Mutagenic activity in Salmonella Typhimurium TA98 assessed as number of revertants at 0.01 ug/plate in presence of Wistar rat S9 liver homogenate; assay type: toxicity, organism-based, Liver S9 fraction; details: salmonella enterica subsp. enterica serovar typhimurium; how it was run: as §1
[21] = tested on: Spodoptera littoralis; experiment: Antifeedant effect against Spodoptera littoralis L6 larvae assessed as relative growth rate at 10 ug, po after 72 hrs; assay type: functional; how it was run: as §3
[22] = tested on: Salmonella typhimurium; experiment: Mutagenic activity in Salmonella Typhimurium TA98 assessed as number of revertants at 0.1 ug/plate in absence of Wistar rat S9 liver homogenate; assay type: toxicity, organism-based; details: salmonella enterica subsp. enterica serovar typhimurium; how it was run: as §1
[23] = tested on: Salmonella typhimurium; experiment: Mutagenic activity in Salmonella Typhimurium TA100 assessed as number of revertants at 1 ug/plate in absence of Wistar rat S9 liver homogenate; assay type: toxicity, organism-based; details: salmonella enterica subsp. enterica serovar typhimurium; how it was run: as §1
[24] = tested on: Salmonella typhimurium; experiment: Mutagenic activity in Salmonella Typhimurium TA98 assessed as number of revertants at 20 ug/plate in presence of Wistar rat S9 liver homogenate; assay type: toxicity, organism-based, Liver S9 fraction; details: salmonella enterica subsp. enterica serovar typhimurium; how it was run: as §2
[25] = tested on: Salmonella typhimurium; experiment: Mutagenic activity in Salmonella Typhimurium TA102 assessed as number of revertants at 100 ug/plate in absence of Wistar rat S9 liver homogenate; assay type: toxicity, organism-based; details: salmonella enterica subsp. enterica serovar typhimurium; how it was run: as §1

CCCCCCCCCCCC[C@@H](O)[C@H]1CC[C@H]([C@H](O)CCCC[C@H](O)CCCCC[C@@H](O)CC2=CC(C)OC2=O)O1 (stereo not given in full) [ANNONACIN]
Activity [1]: 430
Activity [2]: 139
Activity [3]: 36
Activity [4]: 104
Activity [5]: Non-toxic
Activity [6]: 296
Activity [7]: 328
Activity [8]: 14
Activity [9]: 150
Activity [10]: 139
Activity [11]: 88
Activity [12]: 142
Activity [13]: 20.53 mg
Activity [14]: 145
Activity [15]: 29.68%
Activity [16]: 28
Activity [17]: 169
EC50 [18]: 10 microg/cm2
Activity [19]: 68
Activity [20]: 36
Activity [21]: 3.44 mg
Activity [22]: 30
Activity [23]: 125
Activity [24]: 26
Activity [25]: 126
